Experimental data from the EternaBench riboswitch data.

Tested on: MS2 coat protein
Experiment: apparent Kd, MS2 coat protein; higher = weaker binding; RNA-MaP array
Summary of the method: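 On an Illumina sequencing chip, sequenced DNA templates served for transcription of the designed RNAs, which were then bound at room temperature by fluorescently labeled MS2 coat protein at 1.5 nM to 3 μM, with or without input ligand. Apparent Kd is the median of the fits to each cluster's binding curve. Only designs measured on at least 10 clusters were kept.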

[1] = designed as: OFF switch for flavin mononucleotide, no ligand
[2] = ligand present: flavin mononucleotide, designed as: OFF switch for flavin mononucleotide
[3] = designed as: ON switch for flavin mononucleotide, no ligand
[4] = ligand present: flavin mononucleotide, designed as: ON switch for flavin mononucleotide

Sequence | apparent Kd [1] [µM] | apparent Kd [2] [µM] | apparent Kd [3] [µM] | apparent Kd [4] [µM] | also measured
AUGUGAUAGGAGAAGGGCUGUCCAUGGACAUCACAGUACAUCCACAUGAGGAUCACCCAUGUUAAGCAGGAUAUCCUGUCGUGU | 0.0272 | 0.0589 |  |  | 
CAUAUGUUAGGAUAUAAGUUUAGAUCAUGCGUGUUUAUGGCUUAGAAGGAACAUGAGGAUCACCCAUGUAACAG | 0.0212 | 0.0223 |  |  | 
GCCUUAGGGGCAGGAUAUUUCGAGGACCUCAACAUGAGGAUCACCCAUGUACCGCAAUCGUCUCUAAAGAAGGGCCUCUUGCUC |  |  | 0.0539 | 0.0285 | 
CAUGCGGCUAGUGAGCGUGGUGAGUAAAGGCGAGGACCGGUACGGCCGCCACUCGAGGCAAGACAUGAGGAUCACCCAUGUUGUA |  |  |  |  | apparent Kd (designed as: OFF switch for tryptophan, no ligand): 0.0151 µM; apparent Kd (ligand present: tryptophan, designed as: OFF switch for tryptophan): 0.0129 µM
UCAAUCACACAUGAGGAUCACCCAUGUGAUAAUCAUGACUCAAGAAGGCAUGUGCAACUUGUUAAUGAGGAUAUUGGAGUAAUG | 0.0319 | 0.0223 |  |  | 
UUCGACAGCGUGAGGAUAUCUACAUCGGGUAGGUGAGAGAAGGCACAUGAGGAUCACCCAUGUUCUGAAGAGCA | 0.016 | 0.0199 |  |  | 
GCCGUUCGAGAGAAGGUUGUACGCGCCACGCGCACAUGAGGAUCACCCAUGUCCUCCAAACUCACAAAGGAUAUCUUAAGAACA | 0.415 | 0.508 |  |  | 
AUUUGACAUGAGGAUCACCCAUGUGACUUGUCGUGAGGAUAUUAUUGAAAUCUAUGUCAUUAAGAAGGCACAAUUU |  |  | 0.0327 | 0.0165 | 
GCCUAGCUAGGAUAUACCAGAGUGUAUACUUAUGUGGAUCGACAUGAGGAUCACCCAUGUAGAAGGAGCAAGAU | 0.0308 | 0.058 |  |  | 
GCUUGACAUGAGGAUCACCCAUGUAAAUGAGAGACAGGAUAUACGAGACACGUAGGGUAGGUAGAAGGGUCGACUG |  |  | 0.0151 | 0.00969 | 
CAAGAGUUAGAAGGAUAUACAAGAUGCUGAAAGAAACGUGAACAAAACAUGAGGAUCACCCAUGUGAAGAAGGUCAAAUAGAAA | 0.0104 | 0.00921 |  |  | 
UCAAUACAGUCGGCCGCCACUGUAACCAAACCUACAUACCAACAUGAGGAUCACCCAUGUUUAUACAGGACCGGGACCUCUAUGA |  |  |  |  | apparent Kd (designed as: ON switch for tryptophan, no ligand): 0.0366 µM; apparent Kd (ligand present: tryptophan, designed as: ON switch for tryptophan): 0.0285 µM
CAUAGCAAAAGUGAUACCAGAGUUCGAGGGAACAUGAGGAUCACCCAUGUGCUUGUACAACUCCCUUGGCAGCACAGAGCAAUUA |  |  |  |  | apparent Kd (designed as: ON switch for theophylline, no ligand): 0.0231 µM; apparent Kd (ligand present: theophylline, designed as: ON switch for theophylline): 0.0103 µM
ACAAGAGUAAAACAUACAUGAGGAUCACCCAUGUUAUCAACAAAGGAUAUCGUUGUGGUAGGGAACGAGAAGGUUGCAAAAUCA |  |  | 0.0154 | 0.0117 | 
UUUAGACGGCAGAAGGCGGGCUCGCGCGGUGUACAUGAGGAUCACCCAUGUGUUUGCCAUCUACCCGAGGAUAUGCAGUGAUGG |  |  | 0.0394 | 0.0132 | 
AUGGUGGCUUCAGGAUAUCGCAAGUUAAUACGUCCCACAUGAGGAUCACCCAUGUAACGGUGGGUCGAGAAGGGAACCAUCCCG | 0.0908 | 0.0635 |  |  | 
GCAUGGACAUGAGGAUCACCCAUGUGUCGCCCUGGACCCGUUAGAAGGCCGUUCCAGAGAACAACGGAGGAUAUAAUUACAGCC |  |  | 0.0357 | 0.027 | 
AAUUGGUGACUAGGAUAUUAGGGAUGGCCGUACUAAGAAGGAGUCGUGCUAACAUGAGGAUCACCCAUGUAUUGGAAGCCUUAA | 0.0155 | 0.0134 |  |  | 
CACACCGCAGUGAGGAUAUACCAACUGAACGUUGAGUAGAAGGCACAUGAGGAUCACCCAUGUCACUACUGACA | 0.00862 | 0.0357 |  |  | 
CCAGGGCGAAACAUGAGGAUCACCCAUGUCCUAGCAACGAUGAGAAGGGUAAACACAAUGUCUUUACAGGAUAUCAACCAUACG |  |  | 0.0112 | 0.0076 | 
GAGAGGGCUUGAGGAUAUCUUCACUCCGACAUGAGGAUCACCCAUGUAUUCCGUUGAUCGUUGGGAGAGAAGGCAACUUUGUAA | 0.058 | 0.054 |  |  | 

Sequence | apparent Kd [1] [µM] | apparent Kd [2] [µM] | apparent Kd [3] [µM] | apparent Kd [4] [µM] | also measured
CUAGGUCAAGGAUAUACAUGAGGAUCACCCAUGUAAGAACCUAGUAGGGUCGUCCGAGGUAGAAGGUGAGCAUU | 0.0249 | 0.0196 |  |  | 
GACCGUGUCAAUCAUCAUCAACAUGAGGAUCACCCAUGUACCAAGGAUAUCUCGCACUACAAGUCAGAGAAGGUGGGUUUACUC |  |  | 0.241 | 0.152 | 
UGAGACAGAGGAUAUACAAAAGGGAAACGAGCACAGAGGAAACAUGAGGAUCACCCAUGUAGAAGGCUGAACAG | 0.00699 | 0.019 |  |  | 
UAGAUAUGAGGAUAUACAUGAGGAUCACCCAUGUGGUUAUCAAACGACAUGACAUUUAGUAGAAGGCAAACAUC | 0.0235 | 0.021 |  |  | 
UCUCAAAUAAAUAUCAUACAUGAGGAUCACCCAUGUCACCGAUAGGAUAUGCGCGUUUCCCACCUGCAGAAGGAUCAAACUGUA |  |  | 0.0154 | 0.0134 | 
GACAGAAAGUCAGGAUAUGAACGGUCAUGACAUGAGGAUCACCCAUGUUUCUUGUGCACCCUGCGUCAGAAGGGACUAGUGAGG |  |  | 0.0193 | 0.0128 | 
GUUAGCACUUAAGGAUAUUGGAAGCGCGUCGUCCAAGAAGGUAAGUUCUUCGUCGACAUGAGGAUCACCCAUGUCAUGCAUGGC | 0.0165 | 0.0118 |  |  | 
AAACAAAUGCAAGGAUAUCAUAAUACAAACAGGAGAGAAGGUGCAGAGCACAUGAGGAUCACCCAUGUCCUAGGAUAUUCCUAA |  |  | 0.121 | 0.0804 | 
CUAAAACAUGAGGAUCACCCAUGUCAUUUAACUCAAGGAUAUAGAUCUGAGAGCUCAGCGCUAGAAGGUGAUUUUG |  |  | 0.0551 | 0.0403 | 
GUUAAAGAACGAGGAUAUAUUUGGUGAGGAGUACACAUGAGGAUCACCCAUGUCCAUCCUAUUCCAUAGAAGGCGUAGAGUUUU |  |  | 0.00671 | 0.00695 | 
GCGCGGCGUGAAGGAUAUGGUUCAGUACAUGAGGAUCACCCAUGUCAGACAGCAUCGGGGCCGUCCCAGAAGGUCACACGUUUU |  |  | 0.00914 | 0.00736 | 
CACCUCCAAGGAUAUACAUGAGGAUCACCCAUGUGGAUAACCUGGGCGCGCCGAGCAAGUAGAAGGUGGAUUGG | 0.0109 | 0.0146 |  |  | 
CGGGAACAUGAGGAUCACCCAUGUCAGGAUAUACGCGAUGGCAACAGUGAUUGUUUGUGUAGAAGGGACUUACG | 0.0333 | 0.0302 |  |  | 
GUAUACAUGAGGAUCACCCAUGUCGUUCUCUUGAGAUGAACAGAGGAUAUGUGAGUAAUAGCGUGACAGAAGGCUGGACAUGAU | 0.0277 | 0.0169 |  |  | 
AUAGCAAAAGUGAGGAUAUUCGACAUAGAACGCAUGAAGAAGGCACAUGAGGAUCACCCAUGUUCUCGUUAGUA | 0.0106 | 0.0141 |  |  | 
AGACCCUAGCAGAAGGCCCGCGACAUCCAAGAGGGAGGAUAUGCCACUAGAGCAAGCUUUGCACAUGAGGAUCACCCAUGUCCU |  |  | 0.132 | 0.0566 | 
AUGAGUAUUAAAGGAUAUCACUUAAUUGAUUGAUGAGAAGGUUAGAUGGCAUACAUGAGGAUCACCCAUGUGGUUUCAUGCGGU | 0.0863 | 0.0592 |  |  | 
UGGAUUCGACAAGGAUAUGGUAGUCAUAGCACAUGAGGAUCACCCAUGUUAAAGCAAAACAAAGUCCAGAAGGUGUAAGUACGG |  |  | 0.0117 | 0.00943 | 
GACAUCCUCACAAUACAUGAGGAUCACCCAUGUGAAGUGGCCUAGGAUAUUCAAGAGUGGGUCACGAAGAAGGAGGCUGCAGGA | 0.0333 | 0.0283 |  |  | 
UCUAGAUCAUCGUGACAUGAGGAUCACCCAUGUCUGCGGGCAAGAAGGUGGUCGUUGUCUAACACCAAGGAUAUUGAGGGAGGU |  |  | 0.0515 | 0.0304 | 
